procasp7 counter – counter-screen: procaspase-7 (human) activation. P55210. recombinant procaspase-7, Ac-DEVD-pNA absorbance 405 nm; D23A/D198A/D206A triple mutant, cannot self-cleave; scale: DMSO 0, 5 µM enzyme 100. activation, % at 8.5 µM. actives 0.093% (n = 330,000). AID 463210;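 active = percent activation above the screen-wide mean plus 3 SD, cut at about 25% in these data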
Target sequence (P55210 whole entry D23A/D198A/D206A): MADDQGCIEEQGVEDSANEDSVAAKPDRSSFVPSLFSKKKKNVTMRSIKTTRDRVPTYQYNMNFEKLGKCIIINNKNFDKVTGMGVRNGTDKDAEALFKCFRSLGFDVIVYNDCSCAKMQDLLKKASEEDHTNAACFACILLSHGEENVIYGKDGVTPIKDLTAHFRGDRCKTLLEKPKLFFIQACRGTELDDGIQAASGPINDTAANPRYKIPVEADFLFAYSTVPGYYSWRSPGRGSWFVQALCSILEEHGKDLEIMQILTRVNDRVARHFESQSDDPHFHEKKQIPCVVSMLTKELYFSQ
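Replicates: singlicate. Assay system: Procaspase-7 triple mutant (PC-7 D3A). Signal: 405 nm absorbance of p-nitroaniline. Times: 1 h preincubation, 2 h reaction. Buffer or medium: Zinc-free HEPES pH 7.4 with 300 mM NaCl, 0.01% Triton X-100. Also added: DEVD-pNA substrate. Benchmarks: DMSO wells as 0%, DMSO with 5 µM added PC-7 as 100%.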
VIM-2 inhibitor – inhibitors of Pseudomonas aeruginosa VIM-2 metallo-beta-lactamase; purified VIM-2, nitrocefin hydrolysis, epi-absorbance fluorescence; inhibition, % at 5.6 µM; actives 0.89% (n = 290,000); AID 1527;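 active = inhibition above the mean of all tested compounds plus 3 SD, cutoff set per screening run, cut at about 7.5% in these data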;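 note: red hydrolysis product quenches plate fluorescence so inhibitors raise well fluorescence; 0% = enzyme with DMSO and 100% = DMSO without enzyme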
IMP-1 inh – inhibitors of Pseudomonas aeruginosa IMP-1 metallo-beta-lactamase. purified IMP-1, nitrocefin hydrolysis, epi-absorbance fluorescence. inhibition, % at 5.6 µM. actives 0.45% (n = 290,000). AID 1556;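 active = inhibition above the mean plus 3 SD of all compounds in the same screening run, cut at about 4.5% in these data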;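 note: 0% = IMP-1 with DMSO and 100% = DMSO wells lacking enzyme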
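System – purified recombinant IMP-1 beta-lactamase · Input – IMP-1 dispensed at 0.2 nM · Timing – 15 min preincubation plus 25 min reaction at 25 °C · Signal – Epi-absorbance fluorescence, 480 nm excitation, 530 nm emission · Measure – percent IMP-1 inhibition derived from blank-referenced optical density · Controls – Enzyme-plus-DMSO low control, enzyme-free DMSO high control · Replication – singlicate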
PolyA inh – blocks polyadenylation in yeast reporter cells | S. cerevisiae SKY197-pL101 polyadenylation reporter, beta-gal luminescence; efflux-impaired pdr1/pdr3 knockout yeast; score 100 = 6 SD above DMSO | activity score, % at 12 µM | actives 0.02% (n = 300,000) | AID 1875;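 active = lowest replicate activity score at least 50, where 100 means six control SD above control mean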;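 note: yeast exposed to compound for 9 h at 30 °C; higher score means more reporter readthrough which indicates perturbed polyadenylation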
proCasp3 act – procaspase-3 (human) activation | P42574 | recombinant procaspase-3 D3A, Ac-DEVD-pNA absorbance 405 nm | activation, % at 8.5 µM | actives 0.11% (n = 330,000) | AID 463141;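 active = activation above the mean of all tested compounds plus 3 SD, cut at about 21% in these data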;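 note: 0% = DMSO alone and 100% = DMSO wells spiked with extra 5 µM PC-3 D3A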
Target sequence (P42574 whole entry D9A/D28A/D175A): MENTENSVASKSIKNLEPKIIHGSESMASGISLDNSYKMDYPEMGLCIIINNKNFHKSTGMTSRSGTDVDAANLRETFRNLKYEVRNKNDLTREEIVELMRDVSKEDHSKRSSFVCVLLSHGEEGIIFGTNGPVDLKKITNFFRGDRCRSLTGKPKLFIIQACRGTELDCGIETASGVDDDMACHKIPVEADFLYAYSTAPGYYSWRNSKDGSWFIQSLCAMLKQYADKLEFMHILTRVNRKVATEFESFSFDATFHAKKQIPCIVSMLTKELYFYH
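Evaluation: percent activation relative to control range; Material: Procaspase-3 D3A mutant, all three cleavage aspartates alanine; Compound: single dose, 8.5 µM nominal compound, 0.8% DMSO; Replication: one well per compound; Signal: absorbance at 405 nm, 0 and 120 min; Schedule: 1 h preincubation plus 2 h reaction at 25 °C.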
Neddylation inh – inhibitors of human cullin neddylation | P61081+Q13564 | TR-FRET cullin neddylation, biochemical | calls only at 25 µM | actives 0.58% (n = 360,000); in the data active = inhibition above about 36%
Starred values were filed as active, the others as inactive. A selection: hits, their analogues and other compounds. The true share with any hit is near 1.7%.

How did Cc1ccc2cc3c(NC(=O)C4CCCO4)nn(CC(C)C)c3nc2c1 (stereo unspecified) do in these assays?
procasp7 counter: 0; VIM-2 inhibitor: -3; IMP-1 inh: 0; PolyA inh: 2; proCasp3 act: -9

Results for CC(C)C(=O)NC(=S)Nc1ccccc1C(=O)Nc1ccccc1 ?
procasp7 counter: -6; VIM-2 inhibitor: -3; IMP-1 inh: 19*; PolyA inh: 14; proCasp3 act: -7; Neddylation inh: inactive

How did CNC(=O)CSCc1cnn(-c2ccccc2)c1-n1cccc1 do in these assays?
procasp7 counter: 2; VIM-2 inhibitor: -4; IMP-1 inh: -4; PolyA inh: -15; proCasp3 act: 4; Neddylation inh: inactive

How did CCCOc1ccc(-c2nc(C#N)c(N3CCN(C)CC3)o2)cc1 do in these assays?
procasp7 counter: 7; VIM-2 inhibitor: -2; IMP-1 inh: 2; PolyA inh: 3; proCasp3 act: 6; Neddylation inh: active

Results for NS(=O)(=O)c1ccc(NC(=O)CSc2nnc(-c3ccc(O)cc3)o2)cc1 ?
procasp7 counter: -6; VIM-2 inhibitor: -2; IMP-1 inh: -3; PolyA inh: 22; proCasp3 act: 1; Neddylation inh: inactive

Results for COc1cccc(C(c2c(NC(=O)c3ccco3)sc(C)c2C)N2CCOCC2)c1 (stereo unspecified) ?
procasp7 counter: 3; proCasp3 act: 3; Neddylation inh: active

How did COC(=O)c1c(/N=C/N(C)C)sc2c1CCN(c1ncc(C(F)(F)F)cc1Cl)C2 do in these assays?
procasp7 counter: 7; VIM-2 inhibitor: -1; IMP-1 inh: 5.0*; PolyA inh: -3; proCasp3 act: 9; Neddylation inh: inactive

How did O=C1S/C(=C\C=C\c2ccco2)C(=O)N1c1ccc(O)cc1 do in these assays?
procasp7 counter: -5; VIM-2 inhibitor: 5; IMP-1 inh: 7.2*; PolyA inh: 3; proCasp3 act: -5; Neddylation inh: inactive

How did CCOC(=O)c1c2c3c(cccc3[nH]c1=O)C(=O)c1ccccc1-2 do in these assays?
procasp7 counter: 7; VIM-2 inhibitor: 0; IMP-1 inh: -2; PolyA inh: 7; proCasp3 act: 3; Neddylation inh: inactive

What do the screens show for `Cc1nc2nc(-c3cccnc3)nn2c(C)c1Cl`?
procasp7 counter: 13; VIM-2 inhibitor: 11*; IMP-1 inh: 0; PolyA inh: 6; proCasp3 act: 0; Neddylation inh: inactive

How did COCc1cc(CN2CCCC2)c(O)c2ncccc12 do in these assays?
procasp7 counter: -12; VIM-2 inhibitor: 8.2*; IMP-1 inh: 0; PolyA inh: -8; proCasp3 act: -3; Neddylation inh: inactive

What do the screens show for `OC[C@@H]1CN(Cc2ccco2)C[C@H](n2cnc3c(Nc4ccccc4)ncnc32)O1`?
Neddylation inh: active

How did CCOC(=O)c1ccc(N2C=C(C(=O)OC)C(c3ccc(OC)c(O)c3)C(C(=O)OC)=C2)cc1 do in these assays?
procasp7 counter: 11; VIM-2 inhibitor: -4; IMP-1 inh: -1; PolyA inh: 28; proCasp3 act: 9; Neddylation inh: inactive

Results for O=C(NCc1csc(-c2cccs2)n1)c1ccsc1 ?
procasp7 counter: 5; VIM-2 inhibitor: -2; IMP-1 inh: -1; PolyA inh: 4; proCasp3 act: 4; Neddylation inh: inactive

How did Cn1c(SCC(=O)c2cc3ccccc3o2)nnc1-c1ccccc1 do in these assays?
procasp7 counter: -8; VIM-2 inhibitor: -5; IMP-1 inh: -2; PolyA inh: -11; proCasp3 act: -10; Neddylation inh: inactive

How did CCOc1ccc(NC(=O)CSc2nc(N3CCOCC3)nc(N3CCOCC3)n2)cc1 do in these assays?
procasp7 counter: -3; VIM-2 inhibitor: 0; IMP-1 inh: -1; PolyA inh: -18; proCasp3 act: -6; Neddylation inh: inactive

Results for COc1cccc(/C=N/Nc2nn3cnnc3c3ccccc23)c1 ?
procasp7 counter: -3; VIM-2 inhibitor: 12*; IMP-1 inh: -4; PolyA inh: 13; proCasp3 act: -7; Neddylation inh: inactive

Results for COc1ccc(OC)c(S(=O)(=O)NCC(=O)O)c1 ?
procasp7 counter: -2; VIM-2 inhibitor: -1; IMP-1 inh: -2; PolyA inh: -15; proCasp3 act: 0; Neddylation inh: inactive

Results for CC(C)(C)NCC(O)CON=C1c2ccccc2-c2ccccc21 (stereo unspecified) ?
procasp7 counter: 5; VIM-2 inhibitor: 7.8*; IMP-1 inh: 1; PolyA inh: -6; proCasp3 act: 0; Neddylation inh: inactive

Results for CCCCN(C(=O)CN1C(=O)C2CCCCC2C1=O)c1c(N)n(Cc2ccccc2)c(=O)[nH]c1=O (stereo unspecified) ?
procasp7 counter: -3; PolyA inh: 0; proCasp3 act: 17; Neddylation inh: inactive

How did O=C(NCCO)Nc1ccc2nc(-c3ccco3)c(-c3ccco3)nc2c1 do in these assays?
procasp7 counter: -24; VIM-2 inhibitor: 4; IMP-1 inh: 6.4*; proCasp3 act: -25

Results for O=S(=O)(/C=C/c1ccccc1)N1CCN(c2ccccc2)CC1 ?
procasp7 counter: 2; VIM-2 inhibitor: -5; IMP-1 inh: -3; PolyA inh: -23; proCasp3 act: 2; Neddylation inh: inactive

Results for COC(=O)Cc1nc(NC(=O)c2cccs2)sc1C ?
procasp7 counter: 10; VIM-2 inhibitor: -2; IMP-1 inh: 0; PolyA inh: -7; proCasp3 act: -4; Neddylation inh: inactive

How did COc1ccc(CCC(=O)Nc2nc(-c3ccncc3)cs2)cc1 do in these assays?
procasp7 counter: 1; VIM-2 inhibitor: -6; IMP-1 inh: -1; PolyA inh: 4; proCasp3 act: -5

Results for CCCc1cc(=O)oc2cc(OCC(=O)NCCCn3ccnc3)ccc12 ?
procasp7 counter: 5; VIM-2 inhibitor: 9.0*; IMP-1 inh: -1; PolyA inh: 8; proCasp3 act: -3; Neddylation inh: inactive

Results for CCCS(=O)(=O)c1c(S(=O)(=O)CCC)c2cnccn2c1C(=O)c1ccc(OC)cc1 ?
procasp7 counter: -2; VIM-2 inhibitor: -3; IMP-1 inh: -3; PolyA inh: -4; proCasp3 act: -8; Neddylation inh: inactive

Results for C/C(=N/NC(N)=S)c1cc2ccc(O)cc2oc1=O ?
procasp7 counter: -26; VIM-2 inhibitor: 1; IMP-1 inh: 0; PolyA inh: -11; proCasp3 act: -15
